Test results: ChEMBL document CHEMBL5724801, “EUbOPEN Chemogenomics Library - Multiplex” (2024)
“And” between values parts separate entries of the source, which are not always exact repeats. Identical values can stand only once.

Experiments:
Assay type in all cases: toxicity, cell-based
U2OS = test: Multiplex assay against U2OS; details: human
How it was run: (§1)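 Compound was added to live cells that had been stained at seeding with Hoechst33342, BioTracker Green Microtubule Cytoskeleton Dye, MitoTracker Red and Annexin V Alexa Fluor 680, and imaging followed on a CQ1 microscope at 37°C and 5% CO2. CellPathfinder machine-learning gating divided cells into Hoechst high-intensity objects or normal cells, normal cells into healthy, pyknosed or fragmented nuclei, and pyknosed cells into mitotic or apoptotic. Tubulin, mitochondrial-mass and membrane-permeability phenotypes are per cents of healthy-nucleus cells.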

HEK-293T = test: Multiplex assay against HEK293T; details: human; how it was run: as §1
Fibroblast = test: Multiplex assay against human fibroblast; how it was run: as §1
[1] = 12 h, 1 µM, compound concentration 1 uM
[2] = 12 h, 10 µM, compound concentration 10 uM
[3] = 24 h, 1 µM, compound concentration 1 uM
[4] = 24 h, 10 µM, compound concentration 10 uM
[5] = 48 h, 1 µM, compound concentration 1 uM
[6] = 48 h, 10 µM, compound concentration 10 uM

## Cc1cnc(-c2cc(N3CCN(C(=O)CCS(C)(=O)=O)CC3)ncc2Cl)c(C)c1
U2OS; [1]
  Population Apoptotic (%): 86% and 100%
  Population Fragmented Nuclei (%): 37% and 18%
  Population Healthy Nuclei (%): 54% and 73%
  Population Hoechst High Intensity Objects (%): 2% and 1%
  Population Membrane Permeable-Phenotype (%): 10%
  Population Mitochondria Different-Phenotype (%): 1% and 7%
  Population Mitotic Cells (%): 13% and 0%
  Population Normal (%): 97% and 98%
  Population Pyknosed Nuclei (%): 8%
  Population Tubulin-Different-Phenotype (%): 2% and 7%
  Total Cell Count: 183 and 111
U2OS; [2]
  Population Apoptotic (%): 85% and 75%
  Population Fragmented Nuclei (%): 24% and 17%
  Population Healthy Nuclei (%): 67% and 73%
  Population Hoechst High Intensity Objects (%): 1%
  Population Mitochondria Different-Phenotype (%): 3% and 7%
  Population Mitotic Cells (%): 14% and 25%
  Population Normal (%): 98%
  Population Pyknosed Nuclei (%): 8% and 9%
  Total Cell Count: 258 and 88
U2OS; [3]
  Population Apoptotic (%): 80% and 90%
  Population Fragmented Nuclei (%): 30% and 17%
  Population Healthy Nuclei (%): 62% and 75%
  Population Hoechst High Intensity Objects (%): 2%
  Population Membrane Permeable-Phenotype (%): 5% and 8%
  Population Mitochondria Different-Phenotype (%): 3% and 5%
  Population Mitotic Cells (%): 20% and 10%
  Population Normal (%): 97%
  Population Pyknosed Nuclei (%): 6% and 7%
  Population Tubulin-Different-Phenotype (%): 2% and 8%
  Total Cell Count: 220 and 136
U2OS; [4]
  Population Apoptotic (%): 80% and 85%
  Population Fragmented Nuclei (%): 20% and 21%
  Population Healthy Nuclei (%): 74% and 64%
  Population Hoechst High Intensity Objects (%): 2% and 0%
  Population Mitochondria Different-Phenotype (%): 2% and 1%
  Population Mitotic Cells (%): 20% and 14%
  Population Normal (%): 97% and 99%
  Population Pyknosed Nuclei (%): 4% and 13%
  Population Tubulin-Different-Phenotype (%): 0% and 7%
  Total Cell Count: 309 and 103
U2OS; [5]
  Population Apoptotic (%): 78% and 95%
  Population Fragmented Nuclei (%): 29% and 15%
  Population Healthy Nuclei (%): 63% and 73%
  Population Hoechst High Intensity Objects (%): 0% and 1%
  Population Membrane Permeable-Phenotype (%): 3% and 4%
  Population Mitochondria Different-Phenotype (%): 2% and 5%
  Population Normal (%): 99% and 98%
  Population Pyknosed Nuclei (%): 7% and 10%
  Population Tubulin-Different-Phenotype (%): 1% and 3%
  Total Cell Count: 325 and 184
U2OS; [6]
  Population Apoptotic (%): 94% and 100%
  Population Fragmented Nuclei (%): 11% and 22%
  Population Healthy Nuclei (%): 80% and 71%
  Population Hoechst High Intensity Objects (%): 1% and 3%
  Population Membrane Permeable-Phenotype (%): 4% and 13%
  Population Mitochondria Different-Phenotype (%): 2% and 7%
  Population Mitotic Cells (%): 5% and 0%
  Population Normal (%): 98% and 96%
  Population Pyknosed Nuclei (%): 7% and 5%
  Population Tubulin-Different-Phenotype (%): 2% and 7%
HEK-293T; [1]
  Population Apoptotic (%): 29% and 42%
  Population Fragmented Nuclei (%): 6%
  Population Healthy Nuclei (%): 76% and 75%
  Population Hoechst High Intensity Objects (%): 4% and 9%
  Population Membrane Permeable-Phenotype (%): 0%
  Population Mitochondria Different-Phenotype (%): 50% and 69%
  Population Mitotic Cells (%): 70% and 57%
  Population Normal (%): 95% and 90%
  Population Pyknosed Nuclei (%): 16% and 17%
  Population Tubulin-Different-Phenotype (%): 33% and 24%
  Total Cell Count: 276 and 294
HEK-293T; [2]
  Population Apoptotic (%): 42% and 45%
  Population Fragmented Nuclei (%): 7%
  Population Healthy Nuclei (%): 82% and 75%
  Population Hoechst High Intensity Objects (%): 10% and 7%
  Population Membrane Permeable-Phenotype (%): 0%
  Population Mitochondria Different-Phenotype (%): 47% and 70%
  Population Mitotic Cells (%): 57% and 54%
  Population Normal (%): 89% and 92%
  Population Pyknosed Nuclei (%): 10% and 17%
  Population Tubulin-Different-Phenotype (%): 40% and 39%
  Total Cell Count: 409 and 288
HEK-293T; [3]
  Population Apoptotic (%): 36% and 40%
  Population Fragmented Nuclei (%): 8% and 7%
  Population Healthy Nuclei (%): 78% and 83%
  Population Hoechst High Intensity Objects (%): 2% and 6%
  Population Membrane Permeable-Phenotype (%): 1% and 0%
  Population Mitochondria Different-Phenotype (%): 30% and 36%
  Population Mitotic Cells (%): 63% and 60%
  Population Normal (%): 97% and 93%
  Population Pyknosed Nuclei (%): 12% and 9%
  Population Tubulin-Different-Phenotype (%): 21% and 13%
  Total Cell Count: 368 and 413
HEK-293T; [4]
  Population Apoptotic (%): 33% and 51%
  Population Fragmented Nuclei (%): 15% and 7%
  Population Healthy Nuclei (%): 76% and 80%
  Population Hoechst High Intensity Objects (%): 5%
  Population Membrane Permeable-Phenotype (%): 0%
  Population Mitochondria Different-Phenotype (%): 29% and 47%
  Population Mitotic Cells (%): 66% and 48%
  Population Normal (%): 94%
  Population Pyknosed Nuclei (%): 8% and 12%
  Population Tubulin-Different-Phenotype (%): 31% and 22%
  Total Cell Count: 550 and 392
HEK-293T; [5]
  Population Apoptotic (%): 27% and 34%
  Population Fragmented Nuclei (%): 17% and 14%
  Population Healthy Nuclei (%): 76% and 78%
  Population Hoechst High Intensity Objects (%): 1% and 2%
  Population Membrane Permeable-Phenotype (%): 1% and 0%
  Population Mitochondria Different-Phenotype (%): 17% and 22%
  Population Mitotic Cells (%): 72% and 65%
  Population Normal (%): 98% and 97%
  Population Pyknosed Nuclei (%): 6%
  Population Tubulin-Different-Phenotype (%): 10% and 6%
  Total Cell Count: 718 and 595
HEK-293T; [6]
  Population Apoptotic (%): 25% and 36%
  Population Fragmented Nuclei (%): 14%
  Population Healthy Nuclei (%): 78% and 77%
  Population Hoechst High Intensity Objects (%): 4% and 3%
  Population Membrane Permeable-Phenotype (%): 0%
  Population Mitochondria Different-Phenotype (%): 23% and 32%
  Population Mitotic Cells (%): 74% and 63%
  Population Normal (%): 95% and 96%
  Population Pyknosed Nuclei (%): 7% and 8%
  Population Tubulin-Different-Phenotype (%): 17% and 15%
  Total Cell Count: 753 and 576
Fibroblast; [1]
  Population Apoptotic (%): 36% and 31%
  Population Fragmented Nuclei (%): 9% and 22%
  Population Healthy Nuclei (%): 71% and 36%
  Population Hoechst High Intensity Objects (%): 1% and 9%
  Population Membrane Permeable-Phenotype (%): 0% and 7%
  Population Mitochondria Different-Phenotype (%): 7% and 10%
  Population Mitotic Cells (%): 63% and 68%
  Population Normal (%): 98% and 90%
  Population Pyknosed Nuclei (%): 19% and 41%
  Population Tubulin-Different-Phenotype (%): 20% and 50%
  Total Cell Count: 99 and 85
Fibroblast; [2]
  Population Apoptotic (%): 40% and 26%
  Population Fragmented Nuclei (%): 13% and 21%
  Population Healthy Nuclei (%): 71% and 63%
  Population Hoechst High Intensity Objects (%): 4% and 1%
  Population Membrane Permeable-Phenotype (%): 1%
  Population Mitochondria Different-Phenotype (%): 2%
  Population Mitotic Cells (%): 60% and 73%
  Population Normal (%): 95% and 98%
  Population Pyknosed Nuclei (%): 14% and 15%
  Population Tubulin-Different-Phenotype (%): 24% and 37%
  Total Cell Count: 142 and 121
Fibroblast; [3]
  Population Apoptotic (%): 54% and 47%
  Population Healthy Nuclei (%): 76% and 38%
  Population Hoechst High Intensity Objects (%): 6% and 10%
  Population Membrane Permeable-Phenotype (%): 2% and 3%
  Population Mitochondria Different-Phenotype (%): 4% and 0%
  Population Mitotic Cells (%): 45% and 52%
  Population Normal (%): 93% and 89%
  Population Pyknosed Nuclei (%): 12% and 25%
  Population Tubulin-Different-Phenotype (%): 30% and 61%
  Total Cell Count: 97 and 91
Fibroblast; [4]
  Population Apoptotic (%): 46% and 42%
  Population Fragmented Nuclei (%): 10% and 19%
  Population Healthy Nuclei (%): 79% and 67%
  Population Hoechst High Intensity Objects (%): 0% and 4%
  Population Membrane Permeable-Phenotype (%): 2%
  Population Mitochondria Different-Phenotype (%): 6% and 9%
  Population Mitotic Cells (%): 53% and 57%
  Population Normal (%): 99% and 95%
  Population Pyknosed Nuclei (%): 9% and 12%
  Population Tubulin-Different-Phenotype (%): 28% and 38%
  Total Cell Count: 135 and 116
Fibroblast; [5]
  Population Apoptotic (%): 69% and 36%
  Population Fragmented Nuclei (%): 19% and 40%
  Population Healthy Nuclei (%): 58% and 47%
  Population Hoechst High Intensity Objects (%): 2% and 5%
  Population Membrane Permeable-Phenotype (%): 0% and 12%
  Population Mitochondria Different-Phenotype (%): 1% and 9%
  Population Mitotic Cells (%): 30% and 63%
  Population Normal (%): 97% and 94%
  Population Pyknosed Nuclei (%): 21% and 12%
  Population Tubulin-Different-Phenotype (%): 33% and 70%
  Total Cell Count: 109 and 92
Fibroblast; [6]
  Population Apoptotic (%): 50% and 75%
  Population Fragmented Nuclei (%): 21% and 29%
  Population Healthy Nuclei (%): 69% and 61%
  Population Hoechst High Intensity Objects (%): 2% and 3%
  Population Membrane Permeable-Phenotype (%): 0% and 2%
  Population Mitochondria Different-Phenotype (%): 7% and 5%
  Population Mitotic Cells (%): 50% and 25%
  Population Normal (%): 97% and 96%
  Population Pyknosed Nuclei (%): 8% and 9%
  Population Tubulin-Different-Phenotype (%): 33%
  Total Cell Count: 141 and 131
